Assay results from paper PMC5316514 (Clinical cancer research : an official journal of the …, 2016).
Several values for one entry are separate records, joined by “and”; a condition that tells them apart may be missing. Identical values can stand only once. Entries after “also recorded” stand apart in the source; their conditions may differ.

How the values were obtained:
PDE4 = details: cited from earlier work
[1] = test system: relapsed/refractory B cell malignancies; assay: Clinical response and days in trial, phase Ib trial; type: in vivo, human; details: roflumilast plus prednisone
Procedure, shortened: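 Cycles lasted 21 days, with oral roflumilast 500 mcg daily throughout. Prednisone 60 mg/m2 PO daily was given on days 8–14 in cycle 1 (maximum 100 mg daily) and on days 1–7 in later cycles. Response was scored by International Working Group revised criteria for each disease.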

AKT = AKT phosphorylation; type: in vivo, human; details: 5 of 8 patients; roflumilast single agent, day 8 vs day 0, PBMC, western blot
PI3K = PI3K activity; type: in vivo, human
B cell lymphoma = details: murine model of B cell lymphoma; cited from earlier work
Safety / adverse events = type: in vivo, human
Procedure, shortened: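 Ten patients received 21-day cycles of oral roflumilast 500 mcg daily. Prednisone 60 mg/m2 PO daily was added on days 8–14 of cycle 1 (maximum 100 mg daily) and on days 1–7 of later cycles. Incidence, severity, relationship and type of adverse events during treatment and follow-up were graded by NCI CTCAE version 4.03.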

[2] = individual patient (UPN, diagnosis in the row)
[3] = individual patient, PI3K/AKT non-suppressors
[4] = individual patient, PI3K/AKT suppressors
[5] = roflumilast 500 mcg PO daily plus prednisone, 10 patients

O=C(Nc1c(Cl)c[n+]([O-])cc1Cl)c1ccc(OC(F)F)c(OCC2CC2)c1 [roflumilast N-oxide]
IC50 for inhibition of PDE4 (PDE4): 0.8 ng/mL

O=C(Nc1c(Cl)cncc1Cl)c1ccc(OC(F)F)c(OCC2CC2)c1 [roflumilast]
partial response or stable disease, share of evaluable patients ([1]; 6 of nine evaluable patients): 66% | average days in trial, true PI3K/AKT suppressor profile ([1]; clinically evaluable patients): 156 days | average days in trial, without PI3K/AKT suppression ([1]; clinically evaluable patients): 91 days | days in trial, range, true PI3K/AKT suppressor profile ([1]; clinically evaluable patients): 49 to 315 days | days in trial, range, without PI3K/AKT suppression ([1]; clinically evaluable patients): 28 to 139 days | partial response or stable disease in PI3K/AKT suppressor group ([1]; four of five patients): 80% | Best response [1, 2]: Stable disease; also recorded: Withdrawn; also recorded: Progressed; also recorded: Partial response | days in trial (second figure of No of cycles/days in trial) [1, 2]: 4 / 105 days and 4 / 98 days and 1 / 29 days and 2 / 46 days and 8 / 190 days and 13 / 315 days and 2 / 49 days and 1 / 28 days and 5 / 139 days and 5 / 127 days | Best response [1, 3]: Stable disease; also recorded: Progressed | Days on trial [1, 3]: 139 days and 105 days and 29 days and 28 days | Best response [1, 4]: Stable disease; also recorded: Partial response; also recorded: Progressed | Days on trial [1, 4]: 190 days and 315 days and 49 days and 127 days and 98 days | patients with early progression (during first or second cycle) ([1]; of nine evaluable patients): 3 patients | days in trial until progression, death or withdrawn consent, range [1]: 28 to 315 days | median number of days in trial until progression, death or withdrawn consent [1]: 105 days | average days in trial, patients of Hispanic origin ([1]; p=0.08 vs non-Hispanic): 193 days | samples with marked suppression of pAKT (T308) levels (AKT): 62.5% | PI3K suppression in non-PI3K/AKT suppressors (PI3K; n=4, no pAKT suppression, day 8 vs day 0, PBMC): < 25% | patients with significantly suppressed PI3K activity, number of evaluated (PI3K; roflumilast 500 mcg PO daily single agent, day 8 vs day 0, PBMC): 7 of the 9 | patients evaluated with significantly suppressed PI3K activity (PI3K; roflumilast as single agent, 7 days, PBMC): 77% | survival (B cell lymphoma): improved | tumor burden (B cell lymphoma): significantly suppressed | IC50 for inhibition of PDE4 (PDE4): 0.3 ng/mL | transitory episode of suicidal ideation, patients (Safety / adverse events; UPN#10, end of first cycle, resolved upon cessation of study drug): One patient | transient ≥ grade 2 neutropenia, patients (Safety / adverse events; roflumilast 500 mcg PO daily plus prednisone, 3 of 10 patients): 30% | grade 4 events (Safety / adverse events; [5]): no grade 4 events | incidence of most common ≥Grade 2 treatment-related AEs (fatigue, anorexia, neutropenia), all causality (Safety / adverse events; [5]): ≥ 25% | tolerability of treatment (Safety / adverse events; [5]): generally well tolerated
